According to ChEMBL document CHEMBL1152183, “Structure-activity relationships of 3-substituted N-benzhydryl-nortropane analogs as nociceptin receptor ligands for the treatment of cough” (Bioorg Med Chem Lett, 2008):

Assays:
[1] = target: T1, Nociceptin receptor (Homo sapiens, UniProt P41146); test: Displacement of [125I][Tyr14]nociceptin FQ from human cloned nociceptin receptor expressed in CHO cells; assay type: cell-based
Summary of the method: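 Competition binding on CHO cell membranes expressing cloned human nociceptin receptor, radioligand [125I][Tyr14]nociceptin FQ; Ki determined from dose–response curves.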

[2] = target: Mu-type opioid receptor (Homo sapiens, UniProt P35372); test: Displacement of [3H]diprenorphine from human mu opioid receptor expressed in CHO cells; assay type: cell-based
Mu-type opioid receptor, sequence (P35372 whole entry): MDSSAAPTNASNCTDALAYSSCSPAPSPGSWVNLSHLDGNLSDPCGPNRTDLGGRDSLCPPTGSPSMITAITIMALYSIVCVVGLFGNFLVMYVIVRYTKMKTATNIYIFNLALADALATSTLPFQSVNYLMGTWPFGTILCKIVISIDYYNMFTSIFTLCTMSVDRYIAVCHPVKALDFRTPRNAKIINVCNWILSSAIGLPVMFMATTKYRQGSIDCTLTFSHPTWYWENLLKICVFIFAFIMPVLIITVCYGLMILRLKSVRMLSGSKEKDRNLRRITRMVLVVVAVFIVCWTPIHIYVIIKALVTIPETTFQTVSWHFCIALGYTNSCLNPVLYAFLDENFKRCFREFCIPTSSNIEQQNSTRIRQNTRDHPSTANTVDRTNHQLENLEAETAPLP
Summary of the method: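 CHO cell membranes expressing human opioid receptor; [3H]-diprenorphine as radioligand; Ki determined from dose–response curves.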

[3] = species on record: Homo sapiens; test: Selectivity for human cloned nociceptin receptor over human delta opioid receptor
[4] = species on record: Homo sapiens; test: Selectivity for human cloned nociceptin receptor over human kappa opioid receptor
[5] = target: T1, Nociceptin receptor; test: Agonist activity at human cloned nociceptin receptor expressed in CHO cells assessed as stimulation of [35S]GTPgammaS binding at 10 uM; assay type: functional, cell-based
[6] = target: T1, Nociceptin receptor; test: Agonist activity at human cloned nociceptin receptor expressed in CHO cells assessed as stimulation of [35S]GTPgammaS binding; assay type: functional, cell-based
Summary of the method: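 Membranes from cells transfected with nociceptin receptor; agonism measured as enhancement of [35S]GTPγS binding in presence of GDP; EC50 derived.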

[7] = species on record: Cavia porcellus; test: Antitussive activity in guinea pig assessed as suppression of capsaicin-induced cough after 2 hrs; assay type: functional
Summary of the method: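 Guinea pig capsaicin-induced cough model; oral dosing; cough suppression read 2 h after dosing relative to placebo; ED50 derived.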

[8] = species on record: Homo sapiens; test: Selectivity for human cloned nociceptin receptor over human mu opioid receptor
[9] = target: T1, Nociceptin receptor; test: Agonist activity at human cloned nociceptin receptor expressed in CHO cells assessed as stimulation of [35S]GTPgammaS binding at 5.5 uM; assay type: functional, cell-based
[10] = tested on: Cavia porcellus; test: Antitussive activity in guinea pig assessed as suppression of capsaicin-induced cough at 0.3 mg/kg, po; assay type: functional

T1 sequence (P41146 whole entry): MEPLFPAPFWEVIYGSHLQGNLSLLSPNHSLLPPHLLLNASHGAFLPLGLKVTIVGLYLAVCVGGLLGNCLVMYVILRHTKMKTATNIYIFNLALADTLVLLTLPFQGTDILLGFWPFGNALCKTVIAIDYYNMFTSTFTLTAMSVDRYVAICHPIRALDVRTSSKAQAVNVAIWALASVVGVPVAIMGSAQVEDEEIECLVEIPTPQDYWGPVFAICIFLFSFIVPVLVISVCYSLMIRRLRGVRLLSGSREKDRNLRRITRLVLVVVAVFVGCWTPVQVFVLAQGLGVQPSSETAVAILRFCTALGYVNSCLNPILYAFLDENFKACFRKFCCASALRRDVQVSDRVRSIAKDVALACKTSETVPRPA

Row | Structure (SMILES) | Ki [1] [nM] | Ki [2] [nM] | also measured
1 | Clc1ccccc1C(c1ccccc1Cl)N1[C@@H]2CC[C@H]1C[C@@](Cc1ccccc1)(CN1CCCC1)C2 | 116 | – | –
2 | CNC[C@@]1(c2ccccc2)C[C@H]2CC[C@@H](C1)N2C(c1ccccc1Cl)c1ccccc1Cl | 10 | 566 | –
3 | COc1ccc([C@]2(CNC(C)=O)C[C@H]3CC[C@@H](C2)N3C(c2ccccc2Cl)c2ccccc2Cl)nc1 | 62 | 3450 | –
4 | CC(=O)NC[C@@]1(Cc2ccccc2)C[C@H]2CC[C@@H](C1)N2C(c1ccccc1Cl)c1ccccc1Cl | 12 | 458 | fold change (FC) [3]: 300; fold change (FC) [4]: 34
5 | CN(C)C[C@@]1(c2cccc(F)n2)C[C@H]2CC[C@@H](C1)N2C(c1ccccc1Cl)c1ccccc1Cl | 104 | 3980 | –
6 | CC(=O)NC[C@@]1(c2cccc(F)n2)C[C@H]2CC[C@@H](C1)N2C(c1ccccc1Cl)c1ccccc1Cl | 24 | 1280 | –
7 | Clc1ccccc1C(c1ccccc1Cl)N1[C@@H]2CC[C@H]1C[C@](CN1CCCC1)(c1ccccc1)C2 | 70 | 4170 | –
8 | O=C1CCCN1C[C@@]1(Cc2ccccc2)C[C@H]2CC[C@@H](C1)N2C(c1ccccc1Cl)c1ccccc1Cl | 336 | – | –
9 | Cc1cccnc1[C@]1(CN)C[C@H]2CC[C@@H](C1)N2C(c1ccccc1Cl)c1ccccc1Cl | 50 | – | –
10 | NC[C@@]1(c2ncccc2CN2CCCCC2)C[C@H]2CC[C@@H](C1)N2C(c1ccccc1Cl)c1ccccc1Cl | 245 | – | –
11 | CC(=O)NC[C@@]1(c2ccccc2)C[C@H]2CC[C@@H](C1)N2C(c1ccccc1Cl)c1ccccc1Cl | 20 | 777 | fold change (FC) [3]: 300; fold change (FC) [4]: 32; Activity [5]: 122%; EC50 [6]: 269 nM; ED50 [7]: 0.19 mg/kg
12 | O=C1CCCN1C[C@@]1(c2ccccc2)C[C@H]2CC[C@@H](C1)N2C(c1ccccc1Cl)c1ccccc1Cl | 68 | – | –
13 | COC(=O)NC[C@@]1(c2ccccc2)C[C@H]2CC[C@@H](C1)N2C(c1ccccc1Cl)c1ccccc1Cl | 20 | 905 | –
14 | CC(=O)NC[C@@]1(c2ncccc2CN2CCCCC2)C[C@H]2CC[C@@H](C1)N2C(c1ccccc1Cl)c1ccccc1Cl | 670 | 758 | –
15 | CN(C)C[C@@]1(Cc2ccccc2)C[C@H]2CC[C@@H](C1)N2C(c1ccccc1Cl)c1ccccc1Cl | 55 | – | –
16 | CC(=O)NC[C@@]1(C2CCCCN2)C[C@H]2CC[C@@H](C1)N2C(c1ccccc1Cl)c1ccccc1Cl (stereo not given in full) | 27 | – | –
17 | NC[C@@]1(Cc2ccccc2)C[C@H]2CC[C@@H](C1)N2C(c1ccccc1Cl)c1ccccc1Cl | 11 | 1340 | fold change (FC) [3]: 300; fold change (FC) [4]: 33; fold change (FC) [8]: 121
18 | Cc1ccc2c(c1)[C@]1(CN2)C[C@H]2CC[C@@H](C1)N2C(c1ccccc1Cl)c1ccccc1Cl | 74 | 998 | –
19 | CN(C)C[C@@]1(c2ccccc2)C[C@H]2CC[C@@H](C1)N2C(c1ccccc1Cl)c1ccccc1Cl | 17 | 1490 | fold change (FC) [3]: 300; fold change (FC) [4]: 31; Activity [9]: 104%; EC50 [6]: 483 nM; Activity [10]: 36%
20 | CC(=O)NC[C@@]1(c2ccc(N3CCCCC3)cn2)C[C@H]2CC[C@@H](C1)N2C(c1ccccc1Cl)c1ccccc1Cl | 99 | – | –
21 | COc1cccc([C@]2(CNC(C)=O)C[C@H]3CC[C@@H](C2)N3C(c2ccccc2Cl)c2ccccc2Cl)n1 | 4 | 251 | –
22 | CC(=O)N(C)C[C@@]1(c2ccccc2)C[C@H]2CC[C@@H](C1)N2C(c1ccccc1Cl)c1ccccc1Cl | 210 | 2620 | fold change (FC) [8]: 13

Row | Structure (SMILES) | Ki [1] [nM] | Ki [2] [nM] | also measured
23 | NC[C@@]1(c2cccc(F)n2)C[C@H]2CC[C@@H](C1)N2C(c1ccccc1Cl)c1ccccc1Cl | 29 | – | –
24 | CCNC[C@@]1(c2cccc(OC)n2)C[C@H]2CC[C@@H](C1)N2C(c1ccccc1Cl)c1ccccc1Cl | 20 | 442 | –
25 | Fc1ccc2c(c1)[C@]1(CN2)C[C@H]2CC[C@@H](C1)N2C(c1ccccc1Cl)c1ccccc1Cl | 39 | 1710 | –
26 | CN(C)C[C@@]1(c2ccccn2)C[C@H]2CC[C@@H](C1)N2C(c1ccccc1Cl)c1ccccc1Cl | 7 | 785 | EC50 [6]: 156 nM; fold change (FC) [8]: 75
27 | NC[C@@]1(Cc2ccc(F)cc2)C[C@H]2CC[C@@H](C1)N2C(c1ccccc1Cl)c1ccccc1Cl | 34 | 1410 | Activity [9]: 87%; EC50 [6]: 124 nM
28 | CC(=O)NC[C@@]1(c2ccc(Br)cn2)C[C@H]2CC[C@@H](C1)N2C(c1ccccc1Cl)c1ccccc1Cl | 27 | 752 | –
29 | CC(=O)NC[C@@]1(c2ccccn2)C[C@H]2CC[C@@H](C1)N2C(c1ccccc1Cl)c1ccccc1Cl | 5 | 374 | fold change (FC) [8]: 75
30 | CC(=O)NC[C@@]1(c2ncccc2C)C[C@H]2CC[C@@H](C1)N2C(c1ccccc1Cl)c1ccccc1Cl | 173 | – | –
31 | CCNC[C@@]1(c2ccccn2)C[C@H]2CC[C@@H](C1)N2C(c1ccccc1Cl)c1ccccc1Cl | 6 | 743 | fold change (FC) [8]: 75
32 | CC(=O)NC[C@@]1(c2cccnc2)C[C@H]2CC[C@@H](C1)N2C(c1ccccc1Cl)c1ccccc1Cl | 35 | – | –
33 | COc1ccc([C@]2(CNC(C)=O)C[C@H]3CC[C@@H](C2)N3C(c2ccccc2Cl)c2ccccc2Cl)cc1 | 118 | 2410 | –
34 | CCNC[C@]1(Cc2ccccc2)C[C@H]2CC[C@@H](C1)N2C(c1ccccc1Cl)c1ccccc1Cl | 39 | – | –
35 | Fc1ccc(C[C@]2(CN3CCCC3)C[C@H]3CC[C@@H](C2)N3C(c2ccccc2Cl)c2ccccc2Cl)cc1 | 58 | – | –
36 | Clc1ccccc1C(c1ccccc1Cl)N1[C@@H]2CC[C@H]1C[C@@]1(CNc3ccccc31)C2 | 50 | 1200 | –
37 | NC[C@@]1(c2ccccn2)C[C@H]2CC[C@@H](C1)N2C(c1ccccc1Cl)c1ccccc1Cl | 7 | 617 | fold change (FC) [3]: 300; fold change (FC) [4]: 35; fold change (FC) [8]: 75
38 | NC[C@@]1(C2CCCCN2)C[C@H]2CC[C@@H](C1)N2C(c1ccccc1Cl)c1ccccc1Cl (stereo not given in full) | 17 | – | –
39 | NC[C@@]1(c2ccccc2)C[C@H]2CC[C@@H](C1)N2C(c1ccccc1Cl)c1ccccc1Cl | 6 | 674 | fold change (FC) [3]: 300; fold change (FC) [4]: 30; fold change (FC) [8]: 112
40 | CC(=O)NC[C@@]1(c2ccc(F)cc2)C[C@H]2CC[C@@H](C1)N2C(c1ccccc1Cl)c1ccccc1Cl | 31 | 2110 | fold change (FC) [8]: 68
41 | CC(=O)NC[C@@]1(Cc2ccc(F)cc2)C[C@H]2CC[C@@H](C1)N2C(c1ccccc1Cl)c1ccccc1Cl | 15 | 782 | Activity [5]: 124%; EC50 [6]: 129 nM; Activity [10]: 23%
42 | COc1cccc([C@]2(CN)C[C@H]3CC[C@@H](C2)N3C(c2ccccc2Cl)c2ccccc2Cl)n1 | 11 | 123 | fold change (FC) [3]: 300; fold change (FC) [4]: 36
43 | NC[C@@]1(c2cccnc2)C[C@H]2CC[C@@H](C1)N2C(c1ccccc1Cl)c1ccccc1Cl | 82 | – | –
